# Screens from PubChem.
# This is a sample that favours compounds with a hit; in the whole collection about 2.6% have one here.
# SENP8 block-1 = inhibitors of human SENP8 protease; Q96LD8; recombinant SENP8, Nedd8 substrate fluorescence; inhibition, % at 20 µM; 360,000 tested, 0.64% active; in the data active = inhibition mostly above about 40%, no sharp cut-off; inactive = mostly below about 27%
# Target sequence (Q96LD8 whole entry, looked up): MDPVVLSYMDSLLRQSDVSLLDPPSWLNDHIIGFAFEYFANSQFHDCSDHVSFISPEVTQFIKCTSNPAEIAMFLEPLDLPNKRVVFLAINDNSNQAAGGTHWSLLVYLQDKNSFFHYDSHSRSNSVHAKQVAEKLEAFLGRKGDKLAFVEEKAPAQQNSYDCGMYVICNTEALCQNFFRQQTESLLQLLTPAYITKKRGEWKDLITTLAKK
# SENP1 FRET inh = inhibitors of human SENP1 SUMO protease catalytic domain; Q9P0U3; recombinant SENP1 catalytic domain, CyPet-SUMO1-YPet FRET cleavage; inhibition, % at 10 µM; 360,000 tested, 0.21% active; AID 624204;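 active = inhibition at least 30% at 10 µM, raw YFP signal under a set limit, fluorescence ratio 0.5 to 1.5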;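 also: 0% = enzyme with DMSO and 100% = no enzyme wells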
#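 Assay system: hSENP1 catalytic domain, recombinant. Amount: SENP1 enzyme, 20 pM final. Schedule: 50 min reaction, RT, dark. Technique: FRET, CFP and YFP emission. Control set: no-enzyme wells low, DMSO-plus-enzyme wells high control.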
# SENP6 block = blocks the human protease SENP6. AID 2599. 330,000 tested, 1.8% active. inhibition, % at 10 µM. Recombinant SENP6 catalytic domain, aminoluciferin luminescence;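 active = inhibition above about 50% at the single tested dose, limit read from the data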;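 also: plate controls were DMSO wells with enzyme for no effect and DMSO wells lacking enzyme for full effect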
# Target sequence (Q9GZR1 628-1112 limits assumed): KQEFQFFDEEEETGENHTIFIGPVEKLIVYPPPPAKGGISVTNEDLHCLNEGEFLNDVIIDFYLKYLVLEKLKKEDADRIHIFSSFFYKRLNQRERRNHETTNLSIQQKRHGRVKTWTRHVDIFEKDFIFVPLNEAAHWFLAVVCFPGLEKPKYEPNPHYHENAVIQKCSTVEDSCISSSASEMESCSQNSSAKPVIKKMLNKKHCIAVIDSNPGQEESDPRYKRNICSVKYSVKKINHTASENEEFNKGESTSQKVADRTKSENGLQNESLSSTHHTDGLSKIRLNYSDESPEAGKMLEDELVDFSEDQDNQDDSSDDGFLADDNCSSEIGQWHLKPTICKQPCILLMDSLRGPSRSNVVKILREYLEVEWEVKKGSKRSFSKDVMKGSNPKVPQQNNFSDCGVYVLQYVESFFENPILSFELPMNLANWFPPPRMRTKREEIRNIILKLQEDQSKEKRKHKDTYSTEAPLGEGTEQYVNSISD
# SENP7 inh = inhibitors of human SENP7 protease. inhibition, % at 5 µM. Q9BQF6. 330,000 tested, 1.5% active. recombinant SENP7, Z-RLRGG-aminoluciferin luminescence, 40 min;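 active = inhibition above about 50% at the single test dose, limit read from the data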;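 also: plate controls were DMSO with enzyme for no effect and no enzyme buffer wells for full effect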
# Platelet DG rel = platelet dense granule release activity; human platelet-rich plasma, SFLLRN dense granule ATP release, luminescence; 300,000 tested, 0.22% active; inhibition, %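 (compounds screened at 7.5 µM in platelet-rich plasma)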;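 active = mean replicate score, as percent of positive control, at or above 50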
# SENP8 block-2 = inhibitors of human SENP8 protease | purified SENP8, Z-RLRGG-aminoluciferin cleavage, luminescence | inhibition, % at 10 µM | 330,000 tested, 1.2% active | AID 2540; in the data active = inhibition above about 50%
# SENP8 conf = human SENP8 inhibition, confirmed | inhibition, % at 12.5 µM | shares compounds with SENP7 inh | 6,200 tested, 40% active | Recombinant SENP8, Z-RLRGG-aminoluciferin luminescence, 60 min | AID 488912;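 active = mean inhibition across replicates above about 50%, limit read from the data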
# SENP6 conf = human SENP6 inhibition, confirmed | shares compounds with SENP7 inh | inhibition, % at 12.5 µM | recombinant SENP6, Z-RLRGG-aminoluciferin luminescence | 6,200 tested, 58% active
# SENP7 conf = human SENP7 inhibition, confirmed | inhibition, % at 12.5 µM | shares compounds with SENP7 inh | 6,200 tested, 69% active | recombinant SENP7, Z-RLRGG-aminoluciferin luminescence, 40 min
# Casp3 SENP sel = inhibits human caspase-3 in SENP selectivity test; shares compounds with SENP7 inh; purified caspase-3, Z-DEVD-aminoluciferin luminescence, 60 min; inhibition, % at 12.5 µM; 6,200 tested, 60% active; AID 488918;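 active = mean inhibition above about 50%, limit read from the data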;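 also: plate controls were enzyme with DMSO for no effect and wells without caspase-3 for full effect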
# SENP luc ctr = interferes with luciferase luminescence in SENP counter-screen | shares compounds with SENP7 inh | Pre-incubated SENP8/Z-RLRGG-aminoluciferin, luciferase luminescence interference | inhibition, % at 12.5 µM | 6,200 tested, 39% active | AID 488919;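 active = mean inhibition above about 50% when retested at one dose, limit read from the data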;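 also: plate controls were DMSO wells with completed reaction for no effect and substrate without enzyme for full effect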
# The depositor's hits bear a star; . = no result given.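 The calls were made as follows, unless noted: active = mean inhibition above about 50% in the one-dose retest (limit read from the data); inactive = the rest.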
SMILES,SENP8 block-1,SENP1 FRET inh,SENP6 block,SENP7 inh,Platelet DG rel,SENP8 block-2,SENP8 conf,SENP6 conf,SENP7 conf,Casp3 SENP sel,SENP luc ctr
O=C(Nc1nncs1)c1cccnc1Cl,11.5,1.3,16.8,1.4,3.7,3.4,.,.,.,.,.
CCc1ccc(NC(=O)c2cnn(-c3ccccc3)c2C2CCNCC2)cc1,12.6,1.5,-4.8,2.0,0.0,-4.2,.,.,.,.,.
CC(C)(C)N(NS(=O)(=O)c1ccc(F)cc1)c1ccccc1,18.0,2.6,-19.6,-2.6,1.8,-10.1,.,.,.,.,.
O=C(N/N=C/C(Br)=C\c1ccccc1)c1cccs1,8.6,0.5,62.7*,29.9,11.5,51.7*,18.5,48.8,76.8*,30.0,6.8
CCc1noc(C)c1C(=O)Nc1cccc(S(=O)(=O)N(C)c2ccccc2)c1,-35.0,1.2,-19.2,-1.4,3.2,-3.5,.,.,.,.,.
CCCCC(=O)OCC(=O)c1ccc(OCC)cc1,8.7,0.5,54.8*,51.3*,-5.4,40.0,20.1,36.3,80.4*,64.1*,46.5
Cc1ccc(/C=C/C(=O)c2ccc(N3CCOCC3)cc2)s1,-12.5,28.8,80.6*,34.6,44.7,67.7*,-0.7,33.1,33.2,16.0,0.4
NNc1nc(C(F)(F)F)nc2ccccc12,-5.0,5.8,-14.0,-5.0,-5.3,-4.6,.,.,.,.,.
CCC(c1nnnn1-c1c(C)cccc1C)N1CCN(c2ccc(C(F)(F)F)cc2[N+](=O)[O-])CC1 (stereo not given),25.3,4.4,.,.,.,.,.,.,.,.,.
O=C(Nc1ccnc(=O)[nH]1)c1sc2ccccc2c1Cl,-78.5,-3.5,74.3*,54.0*,-1.2,52.2*,1.6,-2.3,6.8,11.1,4.2
C/C(=N\N1CCN(C2c3ccccc3-c3ccccc32)CC1)c1cccnc1,26.6,2.8,5.1,0.4,-3.1,-3.5,.,.,.,.,.
Cc1noc(C(=O)Nc2cccc(Cl)c2)c1Cl,25.6,-2.3,38.0,39.4,2.1,24.5,.,.,.,.,.
O=C1NCCN1c1ccccc1,7.8,2.4,.,.,.,.,.,.,.,.,.
O=C(Nc1ccc(NC(=O)C2CC2)cn1)c1ccccc1Cl,10.3,0.7,-16.5,-12.8,.,-14.0,.,.,.,.,.
CCCCCCCc1ccc(-c2ccc(O)cc2)nc1,-0.8,-0.6,-3.1,0.0,4.8,3.1,.,.,.,.,.
CC1CCN(CC(=O)Nc2ccccc2Sc2ccccc2)CC1,-2.8,-4.4,1.2,0.8,15.7,2.0,.,.,.,.,.
O=C(/C=C/c1ccccc1)n1cnnc1SC/C=C/c1ccccc1,12.9,3.2,58.9*,28.9,5.9,8.1,38.6,48.0,68.4*,32.4,37.5
Clc1ccc(-n2nnc(-c3cccnc3Cl)n2)cc1Cl,4.5,2.3,20.7,56.7*,-2.4,3.8,-12.1,-4.5,14.0,8.9,0.3
Cc1ccsc1C=Nc1ccc(O)cc1,97.1*,4.4,68.3*,37.5,2.9,8.2,29.0,15.5,-14.4,12.9,6.2
COc1ccccc1C(=O)Nc1nsc(-c2ccccc2)n1,10.7,2.4,61.1*,53.2*,14.1,27.8,53.8*,51.7*,74.8*,66.4*,59.3*
NC(=O)c1ccccc1N/C=C/C(=O)c1ccccc1,-285.6,-51.4,94.1*,90.7*,27.8,87.8*,86.6*,95.1*,101.8*,96.3*,80.9*
COc1ccc2c(c1)Cc1sc(NC(=O)c3ccccc3)nc1-2,-24.0,-4.5,95.1*,90.0*,0.9,91.3*,4.2,65.3*,87.9*,65.5*,23.8
Nc1c(SCCC(=O)O)ccc2c1C(=O)c1ccccc1C2=O,31.1,24.6,89.2*,44.7,1.6,84.2*,92.6*,92.9*,98.1*,93.5*,91.5*
COc1ccc(CCn2c(N)c(C(=O)NCc3ccco3)c3nc4ccccc4nc32)cc1OC,-315.2,-52.9,70.4*,35.5,-0.6,37.8,15.0,10.5,2.4,-1.0,-0.8
O=[N+]([O-])c1cc(/C=N/N2CCOCC2)cs1,16.3,1.0,-39.9,0.6,4.8,-8.8,.,.,.,.,.
SMILES,SENP8 block-1,SENP1 FRET inh,SENP6 block,SENP7 inh,Platelet DG rel,SENP8 block-2,SENP8 conf,SENP6 conf,SENP7 conf,Casp3 SENP sel,SENP luc ctr
O=C(O)c1ccc(-c2nnc(-c3cccc(Br)c3)o2)cc1,6.7,1.9,92.9*,-6.1,-0.9,-7.9,88.9*,89.9*,92.8*,97.8*,19.3
CN1CCN(C(=O)/C=C/c2ccc(Cl)c(Cl)c2)CC1,4.6,-0.5,-7.0,3.6,-3.0,-5.5,.,.,.,.,.
Cc1ccc(/C=N\NC(=O)c2csnn2)cc1,24.1,-27.0,54.9*,50.4*,23.5,29.9,41.3,39.3,76.6*,81.0*,27.7
O=C(NNC(=O)C1CC1)c1cc2cc3ccccc3nc2s1,-32.2,2.8,-16.1,-7.2,3.7,-4.5,.,.,.,.,.
COc1cc(C(C#N)N2N=C(c3ccccc3)CC2c2ccccc2)ccc1O (stereo not given),22.2,-27.8,65.9*,78.5*,-0.6,20.6,-4.2,-1.7,4.4,9.9,9.2
O=c1c(N2CCOCC2)nsn1Cc1ccccc1,18.9,1.6,-14.8,-3.7,0.8,-9.7,.,.,.,.,.
O=C(Nc1ccc(F)cc1)Nc1ccc(N2CCOCC2)c2nonc12,28.5,1.6,17.4,57.3*,8.1,3.8,3.5,12.0,43.5,43.6,16.7
O=C(Nc1scc(-c2ccccc2)c1C(=O)O)c1ccco1,-94.3,0.0,70.7*,44.1,0.0,47.2,62.2*,60.1*,87.3*,83.0*,75.5*
N/C(=N\NC(=O)c1sccc1OCc1ccc(Cl)cc1Cl)c1ccccn1,6.3,0.1,-11.4,-10.7,2.7,-12.3,.,.,.,.,.
Cc1cccc(/C=N\NC(=O)c2ccc(Cl)cc2)c1O,1.7,-4.9,36.9,73.5*,1.2,11.8,7.4,19.4,29.2,59.6*,5.4
COC(=O)c1ccc(/C=C/c2nc3ccccc3c(=O)[nH]2)cc1,-320.7,-17.7,89.1*,96.5*,62.8*,84.7*,29.2,24.2,52.1*,62.9*,-4.4
